One assay relates to Trichophyton rubrum. In words: Antifungal activity against Trichophyton rubrum after 24 hrs.
Another assay deals with Penicillium chrysogenum. Nature of the assay: Antifungal activity against Penicillium notatum ATCC 11654 at 1000 ug/ml after 24 hrs. Format: functional, organism-based.
The next assay deals with Candida albicans. In words: Antifungal activity against Candida albicans ATCC 10234 at 1000 ug/ml after 24 hrs. Format: functional, organism-based. The essentials: (§1)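 Agar dilution in 96-well plates. Samples in DMSO, made up with sterile water, 1:2 serially diluted over six steps, then mixed with an equal volume of molten double-strength Sabouraud dextrose agar (200 µL per well). Yeasts were grown on SDA at 30 °C for 24 h and harvested in PBS. 100 µL inoculum (10⁵ CFU) was added per well and incubated at 30 °C for 24 h. Miconazole was the positive control.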

The next assay relates to Epidermophyton floccosum. In words: Antifungal activity against Epidermophyton floccosum after 24 hrs. Format: functional.
Assay [1] concerns Scopulariopsis brevicaulis. In words: Antifungal activity against Scopulariopsis brevicaulis at 1000 ug/ml after 24 hrs.
In a further assay the test system is Saccharomyces cerevisiae. In words: Antifungal activity against Saccharomyces cerevisiae NCIMB 080178 at 1000 ug/ml after 24 hrs. Type of assay: functional, organism-based. The gist of the method: as §1
The subject of assay [2] is Trichophyton interdigitale. In words: Antifungal activity against Trichophyton interdigitale EL 5171 after 24 hrs. Format: functional.
For assay [3], the system named is Neoscytalidium dimidiatum. Nature of the assay: Antifungal activity against Scytalidium dimidiatum at 1000 ug/ml after 24 hrs. Type of assay: functional, organism-based.
For the next assay, the system named is Aspergillus niger. Nature of the assay: Antifungal activity against Aspergillus niger ATCC 16404 at 1000 ug/ml after 24 hrs. Type of assay: functional, organism-based.

Here are results for 6 compounds from ChEMBL document CHEMBL1155579, “Known and novel terpenes from Buddleja globosa displaying selective antifungal activity against dermatophytes” (2000).

≈ marks a conversion by molar mass, not a printed value. Calls of active or inactive are those of the source. No cut-off for these calls is given here.

Regarding `C=C1CC/C=C(\C)C(=O)[C@H](OC(C)=O)[C@@H]2[C@@H]1CC2(C)C` [BUDDLEDIN A], the MIC (with Trichophyton rubrum; with Epidermophyton floccosum; in assay [2]) was 43 µM (≈ 11.9 µg/mL) throughout. Further, the outcome (in the assay with Penicillium chrysogenum; with Candida albicans; in [1]; with Saccharomyces cerevisiae; in [3]; in the assay with Aspergillus niger) was inactive.

Take `C=C1CC/C=C(\C)C(=O)[C@H](O)[C@@H]2[C@@H]1CC2(C)C` [BUDDLEDIN B]: the MIC (against Trichophyton rubrum; in the assay with Epidermophyton floccosum; in [2]) was 51 µM (≈ 12 µg/mL) in each case. Besides, the outcome (with Penicillium chrysogenum; in the assay on Candida albicans; in assay [1]; in the assay with Saccharomyces cerevisiae; in assay [3]; with Aspergillus niger) was inactive.

Turning to `CC(C)C1=CC=C2C(=C(O)C[C@H]3C(C)(C)CCC[C@]23C)C1=O` [BUDDLEJONE], the MIC (in the assay on Trichophyton rubrum; against Epidermophyton floccosum; in assay [2]) was 2500 µM (≈ 751 µg/mL) each time. Besides, the result (in the assay on Penicillium chrysogenum; in the assay on Candida albicans; in [1]; with Saccharomyces cerevisiae; in assay [3]; in the assay with Aspergillus niger) was inactive.

With `CC(C)C1=CC=C2C(=CC[C@H]3C(C)(C)CCC[C@]23C)C1=O` [DEOXYBUDDLEJONE], the MIC (against Trichophyton rubrum; against Epidermophyton floccosum; in [2]) was 2640 µM (≈ 751 µg/mL) in each case. Further, the outcome (with Penicillium chrysogenum; in the assay with Candida albicans; in assay [1]; with Saccharomyces cerevisiae; in assay [3]; with Aspergillus niger) was inactive.

Consider `CC(C)[C@]1(O)C(=O)C=C2[C@@]3(CC[C@H]4C(C)(C)CCC[C@]24C)[C@@H]2C(=O)[C@@](O)(C(C)C)[C@@H](C4=C2[C@@]2(C)CCCC(C)(C)[C@@H]2CC4)[C@H]31` [MAYTENONE], for which the minimal inhibitory concentration (MIC) (against Trichophyton rubrum; in the assay with Epidermophyton floccosum; in [2]) was 625 µM (≈ 378 µg/mL) in each case. The outcome (in the assay on Penicillium chrysogenum; in the assay with Candida albicans; in assay [1]; with Saccharomyces cerevisiae; in [3]; with Aspergillus niger) was inactive.

`Clc1ccc(COC(Cn2ccnc2)c2ccc(Cl)cc2Cl)c(Cl)c1` (centres undefined) [MICONAZOLE]: the MIC (against Trichophyton rubrum; in the assay with Epidermophyton floccosum; in assay [2]) was 5 µM (≈ 2.08 µg/mL) throughout. Besides, the result (in the assay on Penicillium chrysogenum; with Candida albicans; in assay [1]; with Saccharomyces cerevisiae; in [3]; in the assay on Aspergillus niger) was inactive.
